For one assay, the system named is Salmonella typhi. The experiment in a line: Antibacterial activity against Salmonella typhi MTCC 98 assessed as growth inhibition after 24 to 48 hrs by broth microdilution method. Format: functional, Salmonella enterica subsp. enterica serovar Typhi. The conditions noted are these: Salmonella enterica. In general terms: In broth dilution the organism is exposed to a series of concentrations in liquid medium.

In another assay the test system is Candida albicans. Kind of assay: Antifungal activity against Candida albicans MTCC 227 assessed as growth inhibition after 24 to 48 hrs by broth microdilution method. Format: functional. The essentials: (§1)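 Fungal nutrition used Sabouraud Dextrose broth with inoculum at 10⁸ CFU mL⁻¹ by turbidity. Serial compound dilutions were made in 2% DMSO in water. Growth was noted on subculture after 24 and 48 h. MIC was taken as the highest dilution preventing visible turbidity after spot subculture.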

Assay [1] concerns Mycobacterium tuberculosis. The experiment in a line: Antitubercular activity against Mycobacterium tuberculosis H37Rv assessed as inhibition of colony formation at 250 ug/mL after 2 to 4 weeks by Lowensteine-Jensen method relative to control. Format: functional.
A further assay deals with Escherichia coli. The experiment in a line: Antibacterial activity against Escherichia coli MTCC 443 assessed as growth inhibition after 24 to 48 hrs by broth microdilution method. Format: functional. The essentials:
(§2)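 Bacteria were grown in Mueller-Hinton broth with inoculum adjusted to 10⁸ CFU mL⁻¹ by turbidity. Compounds were serially diluted in 2% aqueous DMSO and incubated at 37 °C overnight. Growth was checked by subculture at 24 and 48 h. MIC was taken as the highest dilution with no turbidity after spot subculture.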

The subject of a further assay is Plasmodium falciparum. Kind of assay: Antimalarial activity against chloroquine/quinine sensitive Plasmodium falciparum assessed as parasite growth inhibition after 48 hrs. Format: functional, organism-based.
The subject of another assay is Bacillus subtilis. The experiment in a line: Antibacterial activity against Bacillus subtilis MTCC 441 assessed as growth inhibition after 24 to 48 hrs by broth microdilution method. Format: functional. The essentials: as §2
Another assay concerns Aspergillus fumigatus. Kind of assay: Antifungal activity against Aspergillus fumigatus MTCC 3008 assessed as growth inhibition after 24 to 48 hrs by broth microdilution method. Format: functional. The essentials: as §1
The test system of a further assay is Streptococcus pneumoniae. The experiment in a line: Antibacterial activity against Streptococcus pneumoniae MTCC 1936 assessed as growth inhibition after 24 to 48 hrs by broth microdilution method. Format: functional. The essentials: as §2
Assay [2] has as its system Mycobacterium tuberculosis. The experiment in a line: Antitubercular activity against Mycobacterium tuberculosis H37Rv assessed as inhibition of colony formation at 100 ug/mL after 2 to 4 weeks by Lowensteine-Jensen method relative to control. Format: functional.
A further assay relates to Vibrio cholerae. Kind of assay: Antibacterial activity against Vibrio cholerae MTCC 3906 assessed as growth inhibition after 24 to 48 hrs by broth microdilution method. Format: functional.
A further assay relates to Clostridium tetani. The experiment in a line: Antibacterial activity against Clostridium tetani MTCC 449 assessed as growth inhibition after 24 to 48 hrs by broth microdilution method. Format: functional.

The values that follow come from ChEMBL document CHEMBL3232885, “Synthesis, characterization and pharmacological screening of some novel 5-imidazopyrazole incorporated polyhydroquinoline derivatives” (Eur J Med Chem, 2014).

≈ marks a conversion by molar mass, not a printed value. Some results are limits rather than exact numbers.

Broadly, the MIC is the lowest concentration that inhibits growth of the organism. By inhibition is commonly meant the drop in the measured response relative to a control, in per cent. As usually defined, the IC50 is the midpoint of a concentration-inhibition curve. In the case of `Cc1nn(-c2ccccc2)c(-n2ccnc2)c1C1C(C#N)=C(N)N(c2ccccc2O)C2=C1C(=O)CC(C)(C)C2` (stereo not drawn), the minimal inhibitory concentration (MIC) in the assay with Salmonella typhi worked out at 250 µg/mL (≈ 470 µM); in the assay with Candida albicans, 1000 µg/mL (≈ 1880 µM); in the assay on Escherichia coli, 250 µg/mL (≈ 470 µM); with Bacillus subtilis, 100 µg/mL (≈ 188 µM); in the assay with Aspergillus fumigatus, 500 µg/mL (≈ 941 µM); in the assay with Streptococcus pneumoniae it was 125 µg/mL (≈ 235 µM). The figures for the minimum inhibitory concentration (MIC) in the assay with Vibrio cholerae and with Clostridium tetani were 125 µg/mL (≈ 235 µM) and 200 µg/mL (≈ 376 µM), respectively. In addition, the inhibition at 250 µg/mL in assay [1] stood at 45%. In addition, the IC50 with Plasmodium falciparum was found to be 0.71 µg/mL (≈ 1.34 µM). In [2], the inhibition at 100 µg/mL was found to be 38%.

On to `CCOC(=O)C1=C(N)N(c2ccccc2)C2=C(C(=O)CC(C)(C)C2)C1c1c(C)nn(-c2ccccc2)c1-n1ccnc1` (stereo not drawn), for which the minimum inhibitory concentration (MIC) in the assay on Salmonella typhi is 200 µg/mL (≈ 355 µM); with Candida albicans, 250 µg/mL (≈ 444 µM); in the assay on Escherichia coli, 250 µg/mL (≈ 444 µM); in the assay on Bacillus subtilis, 250 µg/mL (≈ 444 µM); in the assay with Aspergillus fumigatus it was 500 µg/mL (≈ 889 µM); in the assay on Streptococcus pneumoniae, 500 µg/mL (≈ 889 µM). Besides, the values for the minimal inhibitory concentration (MIC) with Vibrio cholerae and in the assay on Clostridium tetani were 125 µg/mL (≈ 222 µM) and 200 µg/mL (≈ 355 µM), respectively. Also, the inhibition at 250 µg/mL in assay [1] was 45%. The IC50 in the assay on Plasmodium falciparum worked out at 1.47 µg/mL (≈ 2.61 µM). Besides, the inhibition at 100 µg/mL in assay [2] came to 37%.

On to `CCOC(=O)C1=C(N)N(c2ccc(Cl)cc2)C2=C(C(=O)CC(C)(C)C2)C1c1c(C)nn(-c2ccccc2)c1-n1ccnc1` (stereo not drawn), for which the minimum inhibitory concentration (MIC) in the assay with Salmonella typhi was 100 µg/mL (≈ 167 µM); with Candida albicans, more than 1000 µg/mL; in the assay with Escherichia coli, 100 µg/mL (≈ 167 µM); in the assay with Bacillus subtilis, 100 µg/mL (≈ 167 µM); with Aspergillus fumigatus, 500 µg/mL (≈ 837 µM); in the assay on Streptococcus pneumoniae, 125 µg/mL (≈ 209 µM). Further, the minimal inhibitory concentration (MIC) in the assay with Vibrio cholerae came out at 200 µg/mL (≈ 335 µM); in the assay on Clostridium tetani, 125 µg/mL (≈ 209 µM). Moreover, the inhibition at 250 µg/mL in assay [1] turned out to be 63%. In addition, the IC50 in the assay on Plasmodium falciparum was found to be 0.057 µg/mL (≈ 0.0955 µM). Also, in assay [2], the inhibition at 100 µg/mL amounted to 58%.

Regarding `CCOC(=O)C1=C(N)N(c2ccc(OC)cc2)C2=C(C(=O)CC(C)(C)C2)C1c1c(C)nn(-c2ccccc2)c1-n1ccnc1` (stereo not drawn), the minimal inhibitory concentration (MIC) in the assay on Salmonella typhi came out at 200 µg/mL (≈ 337 µM); with Candida albicans it was 1000 µg/mL (≈ 1690 µM); in the assay with Escherichia coli, 100 µg/mL (≈ 169 µM); with Bacillus subtilis it was 125 µg/mL (≈ 211 µM); in the assay with Aspergillus fumigatus it was 1000 µg/mL (≈ 1690 µM); in the assay with Streptococcus pneumoniae, 100 µg/mL (≈ 169 µM). The MIC in the assay on Vibrio cholerae and with Clostridium tetani was 250 µg/mL (≈ 422 µM) throughout. Also, the inhibition at 250 µg/mL in assay [1] was 25%. Further, the IC50 with Plasmodium falciparum came to 1.49 µg/mL (≈ 2.51 µM). Also, in assay [2], the inhibition at 100 µg/mL is 20%.

Take `Cc1nn(-c2ccccc2)c(-n2ccnc2)c1C1C(C(N)=O)=C(N)N(c2ccc(O)cc2)C2=C1C(=O)CCC2` (stereo not drawn): the MIC was found to be 100 µg/mL (≈ 192 µM) with Salmonella typhi; 1000 µg/mL (≈ 1920 µM) in the assay with Candida albicans; 200 µg/mL (≈ 383 µM) with Escherichia coli; 200 µg/mL (≈ 383 µM) with Bacillus subtilis; 1000 µg/mL (≈ 1920 µM) in the assay with Aspergillus fumigatus; 250 µg/mL (≈ 479 µM) in the assay on Streptococcus pneumoniae. For the same compound, the MIC in the assay with Vibrio cholerae came to 500 µg/mL (≈ 959 µM); with Clostridium tetani, 200 µg/mL (≈ 383 µM). Further, the inhibition at 250 µg/mL in assay [1] worked out at 67%. In the assay on Plasmodium falciparum, the IC50 was found to be 0.033 µg/mL (≈ 0.0633 µM). Besides, the inhibition at 100 µg/mL in assay [2] was 60%.

For the compound `Cc1nn(-c2ccccc2)c(-n2ccnc2)c1C1C(C(N)=O)=C(N)N(c2ccc(Cl)cc2)C2=C1C(=O)CC(C)(C)C2` (stereo not drawn), the MIC in the assay with Salmonella typhi turned out to be 250 µg/mL (≈ 440 µM); in the assay with Candida albicans it was 250 µg/mL (≈ 440 µM); in the assay on Escherichia coli it was 250 µg/mL (≈ 440 µM); in the assay on Bacillus subtilis, 200 µg/mL (≈ 352 µM); in the assay on Aspergillus fumigatus it was 1000 µg/mL (≈ 1760 µM); in the assay on Streptococcus pneumoniae, 200 µg/mL (≈ 352 µM). Further, the values for the minimum inhibitory concentration (MIC) in the assay on Vibrio cholerae and with Clostridium tetani were 500 µg/mL (≈ 880 µM) and 200 µg/mL (≈ 352 µM), respectively. Moreover, the inhibition at 250 µg/mL in assay [1] was found to be 75%. In the assay with Plasmodium falciparum, the half-maximal inhibitory concentration (IC50) amounted to 0.059 µg/mL (≈ 0.104 µM). Besides, the inhibition at 100 µg/mL in assay [2] was 66%.

As to `COc1ccc(N2C(N)=C(C#N)C(c3c(C)nn(-c4ccccc4)c3-n3ccnc3)C3=C2CC(C)(C)CC3=O)cc1` (stereo not drawn), the minimal inhibitory concentration (MIC) with Salmonella typhi came out at 100 µg/mL (≈ 183 µM); in the assay with Candida albicans it was 1000 µg/mL (≈ 1830 µM); with Escherichia coli, 200 µg/mL (≈ 367 µM); in the assay on Bacillus subtilis, 125 µg/mL (≈ 229 µM); in the assay on Aspergillus fumigatus it was 500 µg/mL (≈ 916 µM); in the assay with Streptococcus pneumoniae, 100 µg/mL (≈ 183 µM). For the same compound, the MIC in the assay with Vibrio cholerae amounted to 250 µg/mL (≈ 458 µM); with Clostridium tetani, 100 µg/mL (≈ 183 µM). Also, the inhibition at 250 µg/mL in [1] was determined as 91%. Further, the concentration for half-maximal inhibition (IC50) in the assay on Plasmodium falciparum amounted to 0.086 µg/mL (≈ 0.158 µM). Also, the inhibition at 100 µg/mL in [2] worked out at 88%.

For `CCOC(=O)C1=C(N)N(c2ccc(O)cc2)C2=C(C(=O)CCC2)C1c1c(C)nn(-c2ccccc2)c1-n1ccnc1` (stereo not drawn), the MIC was 200 µg/mL (≈ 363 µM) in the assay on Salmonella typhi; 500 µg/mL (≈ 908 µM) in the assay with Candida albicans; 62.5 µg/mL (≈ 114 µM) in the assay with Escherichia coli; 200 µg/mL (≈ 363 µM) with Bacillus subtilis; 500 µg/mL (≈ 908 µM) in the assay on Aspergillus fumigatus; 250 µg/mL (≈ 454 µM) in the assay with Streptococcus pneumoniae. Moreover, the MIC in the assay with Vibrio cholerae and with Clostridium tetani was 200 µg/mL (≈ 363 µM) in each case. For the same compound, in assay [1], the inhibition at 250 µg/mL came to 41%. Besides, the half-maximal inhibitory concentration (IC50) in the assay on Plasmodium falciparum came to 0.067 µg/mL (≈ 0.122 µM). Besides, in [2], the inhibition at 100 µg/mL turned out to be 37%.
